Data on one compound can be found in ChEMBL document CHEMBL2086252, “Syntheses and evaluation of anticonvulsant activity of novel branched alkyl carbamates” (J Med Chem, 2012).

The subject of series [1] is Rattus norvegicus. Kind of series: Neurotoxicity in pilocarpine-induced status epilepticus Sprague-Dawley albino rat model assessed as minimal motor impairment at 100 mg/kg, ip after 0.25 hr by rotarod test. The series is classed as toxicity, organism-based. On the set-up: dose 100 mg/kg, route intraperitoneal. The note with it: in vivo. Background: The rotarod test checks motor coordination on a turning rod.

For series [2], the system named is Mus musculus. Briefly: Anticonvulsant activity in albino CF1 mouse assessed as protection against subcutaneous metrazol-induced seizures at 30 mg/kg, ip after 0.5 hrs. The class given is functional, organism-based. Set-up: dose 30 mg/kg. Summed up:
(§1)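 Mice dosed ip at 30, 100 or 300 mg/kg, then tested 0.5 h and 4 h after administration in the MES or scMet test. Protection was recorded as animals protected over animals tested. Neurotoxicity was recorded as motor impairment or sedation, as animals affected over animals tested.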

Series [3] deals with Rattus norvegicus. Kind of series: Protective index, ratio of TD50 for ip dosed Sprague-Dawley albino rat by rotarod test to ED50 for ip dosed Sprague-Dawley albino rat by subcutaneous metrazol seizures test. The class given is functional. Summed up: (§2)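 Protective index calculated as TD50/ED50, with TD50 and ED50 taken from the same species and dosing route.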
In series [4] the test system is Rattus norvegicus. Kind of series: Protective index, ratio of TD50 for ip dosed Sprague-Dawley albino rat by rotarod test to ED50 for ip dosed Sprague-Dawley albino rat by maximal electroshock seizures test. The class given is functional. Summed up:
as §2

The test system of series [5] is Rattus norvegicus. Kind of series: Anticonvulsant activity in ip dosed Sprague-Dawley albino rat assessed as protection against pilocarpine-induced status epilepticus after 0.5 hrs. The class given is functional. Summed up: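 Pilocarpine status epilepticus model in rats. Number and severity of convulsive seizures were observed behaviourally.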
Series [6] relates to Mus musculus. Briefly: Neurotoxicity in albino CF1 mouse assessed as minimal motor impairment at 30 mg/kg, ip after 0.5 hrs by rotarod test. The class given is toxicity, organism-based. On the set-up: dose 30 mg/kg, route intraperitoneal. Conditions: in vivo. Summed up:
as §1

Series [7] concerns Mus musculus. Briefly: Protective index, ratio of TD50 for ip dosed albino CF1 mouse by rotarod test to ED50 for ip dosed albino CF1 mouse by 6 Hz psychomotor seizure test. The class given is functional. The procedure, abridged:
as §2

Series [8] concerns Rattus norvegicus. Kind of series: Neurotoxicity in pilocarpine-induced status epilepticus Sprague-Dawley albino rat model assessed as minimal motor impairment at 100 mg/kg, ip after 4 hrs by rotarod test. The class given is toxicity, organism-based. On the set-up: dose 100 mg/kg, route intraperitoneal. Conditions: in vivo.
The subject of series [9] is Rattus norvegicus. Kind of series: Neurotoxicity in pilocarpine-induced status epilepticus Sprague-Dawley albino rat model assessed as minimal motor impairment at 100 mg/kg, ip after 0.5 hrs by rotarod test. The series is classed as toxicity, organism-based. Set-up: dose 100 mg/kg, route intraperitoneal. Conditions: in vivo.
Series [10] deals with Rattus norvegicus. Kind of series: Anticonvulsant activity in Sprague-Dawley albino rat assessed as protection against pilocarpine-induced status epilepticus at 130 mg/kg, ip administered 0 and 30 mins after status epilepticus onset.
Series [11] has as its system Mus musculus. Kind of series: Anticonvulsant activity in albino CF1 mouse assessed as protection against maximal electroshock-induced seizures at 300 mg/kg, ip after 4 hrs. The class given is functional, organism-based. On the set-up: dose 300 mg/kg. The procedure, abridged:
as §1
For orientation: The maximal electroshock test induces tonic seizures with an electrical stimulus.

Series [12] deals with Mus musculus. Kind of series: Anticonvulsant activity in ip dosed albino CF1 mouse assessed as protection against maximal electroshock-induced seizures. The class given is functional. Summed up:
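Quantitative testing: rats dosed orally or ip in MES and scMet tests, and mice dosed ip, including the 6 Hz (32 mA) psychomotor seizure test. ED50 and TD50 were reported in mg/kg with ranges in parentheses. Protective index was calculated as TD50/ED50.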

For series [13], the system named is Rattus norvegicus. Kind of series: Neurotoxicity in pilocarpine-induced status epilepticus Sprague-Dawley albino rat model assessed as minimal motor impairment at 300 mg/kg, ip after 0.25 hr by rotarod test. Conditions: in vivo. Set-up: dose 300 mg/kg, route intraperitoneal. The series is classed as toxicity, organism-based. Summed up:
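Rat pilocarpine status epilepticus model: test carbamate given at 0 or 30 min after the first observed Racine stage 3 motor seizure, which marks SE onset. Neurotoxicity was scored within the same model.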

For series [14], the system named is Rattus norvegicus. Kind of series: Anticonvulsant activity in Sprague-Dawley albino rat assessed as protection against maximal electroshock-induced seizures at 30 mg/kg, po after 2 hrs. The series is classed as functional, organism-based. Set-up: dose 30 mg/kg. Summed up: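 Rats dosed orally. Anti-MES protection was scored as animals protected over animals tested at each time after dosing. Neurotoxicity was scored as motor impairment or sedation, as animals affected over animals tested.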

Series [15] relates to Rattus norvegicus. Briefly: Protective index, ratio of TD50 for po dosed Sprague-Dawley albino rat by rotarod test to ED50 for po dosed Sprague-Dawley albino rat by subcutaneous metrazol seizures test. The series is classed as functional. Summed up: as §2

The source made the active and inactive calls. The calls are words filed in the database; no cut-off is given here.

One may read the ED50 as the dose that gives a 50% effect, or the effect in half of the subjects. As for `CCC(COC(N)=O)C(C)C` (racemic), the Activity entry with Rattus norvegicus [1] is on record as “Toxic”; with Mus musculus [6], “Non-toxic”; in the series on Rattus norvegicus [8], “Non-toxic”; in the series on Rattus norvegicus [9], “Toxic”; in the series on Rattus norvegicus [13], “Toxic”. Besides, the outcome with Mus musculus [2], in the series on Mus musculus [11] and in the series on Rattus norvegicus [14] was inactive. Further, the “Ratio TD50/ED50” value was determined as 1.3 in the series with Rattus norvegicus [3], 3.6 in the series with Rattus norvegicus [4], 4.4 with Mus musculus [7] and 14 with Rattus norvegicus [15]. For the same compound, the median effective dose (ED50) turned out to be 81 mg/kg with Rattus norvegicus [5] and 103 mg/kg in the series with Mus musculus [12]. Further, the ED97 with Rattus norvegicus [5] amounted to 114 mg/kg. Besides, in the series with Rattus norvegicus [10], the result was Active.
